In ChEMBL document CHEMBL4184147, “Polyphenolic Phytochemicals in Cancer Prevention and Therapy: Bioavailability versus Bioefficacy” (J Med Chem, 2017):

Tests used:
NCI-H460 [1] = experiment: Cytotoxicity against human NCI-H460 cells assessed as decrease in cell viability after 48 hrs by MTT assay; type: functional, cell-based; settings: NCI-H460, 48 h
T47D [2] = experiment: Cytotoxicity against human T47D cells assessed as cell viability at 34 uM after 48 hrs by MTT assay; type: functional; settings: read-out: Activity
T47D [3] = experiment: Cytotoxicity against human T47D cells assessed as decrease in cell viability after 48 hrs by trypan blue exclusion and LDH release
[4] = Plasma concentration in mouse at 10 mg/kg, iv at 120 mins by LC-MS/MS method; type: ADME, organism-based
Outline: (§1)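 For IV dosing, compound dissolved in DMSO:ethanol (2:1), total volume no more than 30 μL. For oral dosing, compound given in a self-microemulsifying delivery system (60% surfactant, emulsifier OP:Cremophor EL 1:1; 30% PEG 400; 10% ethyl oleate), total volume no more than 100 μL. Plasma levels measured by previously described methods.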

MCF7 = experiment: Cytotoxicity against human MCF7 cells assessed as decrease in cell viability at 20 uM after 48 hrs by SRB method relative to control; type: functional
U-87 MG [5] = experiment: Cytotoxicity against human U87 cells assessed as cell viability at 34 uM after 48 hrs by MTT assay; type: functional, U-87MG ATCC; settings: read-out: Activity
BXPC-3 [6] = experiment: Cytotoxicity against human BxPC3 cells assessed as decrease in cell viability after 48 hrs by MTT assay; type: functional, cell-based; settings: BXPC-3, 48 h
BXPC-3 [7] = experiment: Cytotoxicity against human BxPC3 cells assessed as cell viability at 34 uM after 48 hrs by MTT assay; type: functional; settings: BXPC-3, 48 h, read-out: Activity
COLO 201 [8] = experiment: Cytotoxicity against human COLO201 cells assessed as cell viability at 34 uM after 48 hrs by trypan blue exclusion and LDH release; settings: COLO 201, 48 h
HT-29 [9] = experiment: Cytotoxicity against human HT-29 cells assessed as decrease in cell viability at 20 uM after 48 hrs by SRB method relative to control; type: functional
HT-29 [10] = experiment: Cytotoxicity against human HT-29 cells assessed as cell viability at 34 uM after 48 hrs by MTT assay; type: functional; settings: HT-29, 48 h, read-out: Activity
HT-29 [11] = experiment: Cytotoxicity against human HT-29 cells assessed as decrease in cell viability after 48 hrs by trypan blue exclusion and LDH release; settings: HT-29, 48 h
A-375 = experiment: Cytotoxicity against human A375 cells assessed as decrease in cell viability at 20 uM after 48 hrs by SRB method relative to control; type: functional
SK-MEL-2 [12] = experiment: Cytotoxicity against human SK-MEL-2 cells assessed as cell viability at 34 uM after 48 hrs by MTT assay; type: functional; settings: SK-MEL-2, 48 h, read-out: Activity
A549 [13] = experiment: Cytotoxicity against human A549 cells assessed as decrease in cell viability at 20 uM after 48 hrs by SRB method relative to control; type: functional
[14] = Plasma concentration in mouse at 100 mg/kg, po at 60 mins by LC-MS/MS method; type: ADME, organism-based; outline: as §1
[15] = Tmax in mouse at 100 mg/kg, po by HPLC method; type: ADME, organism-based; settings: in vivo
Outline: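 Given orally in a self-microemulsifying delivery system (60% surfactant, emulsifier OP:Cremophor EL 1:1; 30% PEG 400 cosurfactant; 10% ethyl oleate oil), total volume no more than 100 μL. Plasma levels measured by previously described methods.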

MDA-MB-231 [16] = experiment: Cytotoxicity against human MDA-MB-231 cells assessed as decrease in cell viability after 48 hrs by trypan blue exclusion and LDH release; settings: MDA-MB-231, 48 h
[17] = Plasma concentration in mouse at 10 mg/kg, iv at 60 mins by LC-MS/MS method; type: ADME, organism-based; outline: as §1
PANC-1 [18] = experiment: Cytotoxicity against human PANC1 cells assessed as decrease in cell viability after 48 hrs by MTT assay; type: functional, cell-based; settings: PANC-1, 48 h
[19] = Cytotoxicity against human MML1 cells assessed as decrease in cell viability after 48 hrs by MTT assay; type: functional, cell-based
PANC-1 [20] = experiment: Cytotoxicity against human PANC1 cells assessed as cell viability at 34 uM after 48 hrs by MTT assay; type: functional; settings: PANC-1, 48 h, read-out: Activity
[21] = Cmax in mouse at 10 mg/kg, iv by LC-MS/MS method; type: ADME, organism-based; parameters: dose 10 mg/kg, route intravenous; settings: in vivo
Outline: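 Mouse iv dosing used polyphenol dissolved in DMSO:ethanol (2:1), with total injected volume never above 30 μL. Plasma levels were measured by previously described methods.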

SK-MEL-2 [22] = experiment: Cytotoxicity against human SK-MEL-2 cells assessed as decrease in cell viability after 48 hrs by MTT assay; type: functional, cell-based; settings: SK-MEL-2, 48 h
NCI-H460 [23] = experiment: Cytotoxicity against human NCI-H460 cells assessed as cell viability at 34 uM after 48 hrs by trypan blue exclusion and LDH release; settings: NCI-H460, 48 h
LN-229 [24] = experiment: Cytotoxicity against human LN229 cells assessed as cell viability at 34 uM after 48 hrs by MTT assay; type: functional; settings: LN-229, 48 h, read-out: Activity
U-87 MG [25] = experiment: Cytotoxicity against human U87 cells assessed as decrease in cell viability after 48 hrs by trypan blue exclusion and LDH release
A549 [26] = experiment: Cytotoxicity against human A549 cells assessed as cell viability at 34 uM after 48 hrs by trypan blue exclusion and LDH release; settings: A549, 48 h
MDA-MB-231 [27] = experiment: Cytotoxicity against human MDA-MB-231 cells assessed as cell viability at 34 uM after 48 hrs by MTT assay; type: functional; settings: MDA-MB-231, 48 h, read-out: Activity
[28] = Cytotoxicity against human MML1 cells assessed as cell viability at 34 uM after 48 hrs by MTT assay; type: functional; settings: read-out: Activity
[29] = Cmax in mouse at 100 mg/kg, po by HPLC method; type: ADME, organism-based; parameters: dose 100 mg/kg, route oral; settings: in vivo
Outline: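 For oral dosing, polyphenol was dissolved in a self-microemulsifying delivery system: 60% surfactant (emulsifier OP:Cremophor EL 1:1), 30% cosurfactant (PEG 400) and 10% oil (ethyl oleate). Total volume given was never above 100 μL. Plasma levels were quantified by previously described methods.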

[30] = Tmax in mouse at 10 mg/kg, iv by LC-MS/MS method; type: ADME, organism-based; settings: in vivo; outline: as §1
LN-229 [31] = experiment: Cytotoxicity against human LN229 cells assessed as decrease in cell viability after 48 hrs by trypan blue exclusion and LDH release; settings: LN-229, 48 h
COLO 201 [32] = experiment: Cytotoxicity against human COLO201 cells assessed as decrease in cell viability after 48 hrs by trypan blue exclusion and LDH release; settings: COLO 201, 48 h
A549 [33] = experiment: Cytotoxicity against human A549 cells assessed as decrease in cell viability after 48 hrs by trypan blue exclusion and LDH release; settings: A549, 48 h
COLO 201 [34] = experiment: Cytotoxicity against human COLO201 cells assessed as cell viability at 14 uM after 48 hrs by MTT assay; type: functional; settings: COLO 201, 48 h, read-out: Activity
LN-229 [35] = experiment: Cytotoxicity against human LN229 cells assessed as cell viability at 14 uM after 48 hrs by MTT assay; type: functional; settings: LN-229, 48 h, read-out: Activity
NCI-H460 [36] = experiment: Cytotoxicity against human NCI-H460 cells assessed as cell viability at 14 uM after 48 hrs by MTT assay; type: functional; settings: NCI-H460, 48 h, read-out: Activity
A549 [37] = experiment: Cytotoxicity against human A549 cells assessed as cell viability at 14 uM after 48 hrs by MTT assay; type: functional; settings: A549, 48 h, read-out: Activity
BXPC-3 [38] = experiment: Cytotoxicity against human BxPC3 cells assessed as cell viability at 14 uM after 48 hrs by MTT assay; type: functional; settings: BXPC-3, 48 h, read-out: Activity
[39] = Cytotoxicity against human MML1 cells assessed as cell viability at 14 uM after 48 hrs by MTT assay; type: functional; settings: read-out: Activity
Homo sapiens = experiment: Renal toxicity in patient assessed as decrease in glomerular flow rate at 1400 mg/m'2, iv administered as bolus dose measured after 24 hrs relative to control; type: organism-based; parameters: scale not given: the % may be the effect or the level left; settings: in vivo
PANC-1 [40] = experiment: Cytotoxicity against human PANC1 cells assessed as cell viability at 14 uM after 48 hrs by MTT assay; type: functional; settings: PANC-1, 48 h, read-out: Activity
T47D [41] = experiment: Cytotoxicity against human T47D cells assessed as cell viability at 14 uM after 48 hrs by MTT assay; type: functional; settings: read-out: Activity
SK-MEL-2 [42] = experiment: Cytotoxicity against human SK-MEL-2 cells assessed as cell viability at 14 uM after 48 hrs by MTT assay; type: functional; settings: SK-MEL-2, 48 h, read-out: Activity
U-87 MG [43] = experiment: Cytotoxicity against human U87 cells assessed as cell viability at 14 uM after 48 hrs by MTT assay; type: functional, U-87MG ATCC; settings: read-out: Activity
MDA-MB-231 [44] = experiment: Cytotoxicity against human MDA-MB-231 cells assessed as cell viability at 14 uM after 48 hrs by MTT assay; type: functional; settings: MDA-MB-231, 48 h, read-out: Activity
HT-29 [45] = experiment: Cytotoxicity against human HT-29 cells assessed as cell viability at 14 uM after 48 hrs by MTT assay; type: functional; settings: HT-29, 48 h, read-out: Activity

| SMILES | IC50 (NCI-H460 [1]) | IC50 (T47D [3]) | IC50 (BXPC-3 [6]) | IC50 (HT-29 [11]) | concentration at 1 h [14] | Tmax [15] | IC50 (MDA-MB-231 [16]) | concentration at 1 h [17] | IC50 (PANC-1 [18]) | IC50 [19] | Cmax [21] | IC50 (SK-MEL-2 [22]) | IC50 (U-87 MG [25]) | Cmax [29] | Tmax [30] | IC50 (LN-229 [31]) | IC50 (COLO 201 [32]) | IC50 (A549 [33]) | other results |
| --- | --- | --- | --- | --- | --- | --- | --- | --- | --- | --- | --- | --- | --- | --- | --- | --- | --- | --- | --- |
| COc1cc(/C=C/c2ccc(O)cc2)cc(OC)c1 [PTEROSTILBENE] | 17 µM | 35 µM | 31 µM | 28 µM | < 1 µM | 10 min | 63 µM | 15 µM | 50 µM | 17 µM | 67 µM | 17 µM | 34 µM | 25 µM | 5 min | 14 µM | 29 µM | 26 µM | viability at 34 µM (T47D [2]): 91%; concentration at 2 h [4]: < 1 µM; Activity (MCF7): 25%; viability at 34 µM (U-87 MG [5]): 103%; viability at 34 µM (BXPC-3 [7]): 97%; viability at 34 µM (COLO 201 [8]): 95%; Activity (HT-29 [9]): 10%; viability at 34 µM (HT-29 [10]): 96%; Activity (A-375): 30%; viability at 34 µM (SK-MEL-2 [12]): 85%; Activity (A549 [13]): 40%; viability at 34 µM (PANC-1 [20]): 94%; viability at 34 µM (NCI-H460 [23]): 83%; viability at 34 µM (LN-229 [24]): 98%; viability at 34 µM (A549 [26]): 81%; viability at 34 µM (MDA-MB-231 [27]): 90%; viability at 34 µM [28]: 87% |
| O=c1c(O)c(-c2ccc(O)c(O)c2)oc2cc(O)cc(O)c12 [QUERCETIN] | 12 µM | 11 µM | 16 µM | 18 µM | < 1 µM | 15 min | 20 µM | < 1 µM | 62 µM | 15 µM | 27 µM | 12 µM | 23 µM | 8 µM | 5 min | 12 µM | 19 µM | 13 µM | viability at 14 µM (COLO 201 [34]): 101%; viability at 14 µM (LN-229 [35]): 106%; viability at 14 µM (NCI-H460 [36]): 95%; viability at 14 µM (A549 [37]): 104%; viability at 14 µM (BXPC-3 [38]): 96%; viability at 14 µM [39]: 103%; Activity (Homo sapiens): 20%; viability at 14 µM (PANC-1 [40]): 102%; viability at 14 µM (T47D [41]): 100%; viability at 14 µM (SK-MEL-2 [42]): 97%; viability at 14 µM (U-87 MG [43]): 97%; viability at 14 µM (MDA-MB-231 [44]): 103%; viability at 14 µM (HT-29 [45]): 94% |
